Experiments:
OVCAR-8 = experiment: Growth inhibition of human OVCAR8 cells; assay type: functional
CCRF-CEM = experiment: Growth inhibition of human CCRF-CEM cells; assay type: functional; details: for CC50: read-out: pLC50 (the source's name) (converted); for TGI: read-out: pTGI (converted)
PC-3 = experiment: Growth inhibition of human PC3 cells; assay type: functional; details: for CC50: read-out: pLC50 (the source's name) (converted); for TGI: read-out: pTGI (converted)
SF-268 = experiment: Growth inhibition of human SF268 cells; assay type: functional; details: for TGI: read-out: pTGI (converted)
NCI/ADR-RES = experiment: Growth inhibition of human NCI/ADR-RES cells; assay type: functional; details: for CC50: read-out: pLC50 (the source's name) (converted); for TGI: read-out: pTGI (converted)
MDA-MB-435 = experiment: Growth inhibition of human MDA-MB-435 cells; assay type: functional; details: for TGI: read-out: pTGI (converted)
[1] = Cytotoxicity against human NCI60 cells; assay type: functional
OVCAR-5 = experiment: Growth inhibition of human OVCAR5 cells; assay type: functional; details: for TGI: read-out: pTGI (converted)
MDA-MB-231 = experiment: Growth inhibition of human MDA-MB-231 cells; assay type: functional; details: for TGI: read-out: pTGI (converted)
SF-295 = experiment: Cytotoxicity against human SF295 cells after 44 hrs by MTT assay; assay type: functional, cell-based; details: SF-295, 44 h
Method in brief: (§1)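 SF-295 cells cultured in RPMI 1640 and A549 cells in F-12, each with 10% FBS, penicillin–streptomycin, amphotericin B and L-glutamine, at 37 °C in 5% CO2. Cells were grown to 60% confluency, then treated for 44 h. Medium was replaced with medium containing 0.06 mg/mL MTT (phenol red-free RPMI for SF-295) for 4 h. Acid/Triton/isopropanol stop solution was added, plates incubated overnight at 37 °C, OD read at 540 and 650 nm, and EC50 calculated.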

MDA-MB-468 = experiment: Growth inhibition of human MDA-MB-468 cells; assay type: functional; details: for TGI: read-out: pTGI (converted)
[2] = Growth inhibition of human […] cells; assay type: functional
A549 [3] = experiment: Cytotoxicity against human A549 cells after 44 hrs by MTT assay; assay type: functional, cell-based; details: A549, 44 h; method in brief: as §1
SNB-75 = experiment: Growth inhibition of human SNB75 cells; assay type: functional; details: for TGI: read-out: pTGI (converted)
LOX IMVI = experiment: Growth inhibition of human LOXIMVI cells; assay type: functional; details: for TGI: read-out: pTGI (converted)
EKVX = experiment: Growth inhibition of human EKVX cells; assay type: functional; details: for TGI: read-out: pTGI (converted)
HOP-92 = experiment: Growth inhibition of human HOP92 cells; assay type: functional; details: for TGI: read-out: pTGI (converted)
SW-620 = experiment: Growth inhibition of human SW620 cells; assay type: functional
A549 [4] = experiment: Selectivity index, ratio of EC50 for human A549 cells to EC50 for SF295 cells; assay type: functional
Method in brief: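 SF-295 cells were kept in RPMI 1640 and A549 in F-12, each with 10% FBS, pen-strep, amphotericin B and L-glutamine, at 37 °C and 5% CO2. Cells at 60% confluency were dosed for 44 h, then given 0.06 mg/mL MTT for 4 h (SF-295 in phenol-red-free RPMI). Acid/Triton/isopropanol stop was added overnight at 37 °C, and OD read at 540/650 nm. EC50 ratio is A549 over SF-295.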

SK-MEL-28 = experiment: Growth inhibition of human SK-MEL-28 cells; assay type: functional
[5] = Growth inhibition of human Hs 578T cells; assay type: functional
[6] = read-out: pLC50 (the source's name) (converted)

Q: Which results are given for `COc1cc(CCc2cc(O)c(C/C=C(\C)CC/C=C(\C)CO)c(O)c2)cc2c1O[C@]1(C)CC[C@@H](O)C(C)(C)[C@H]1C2`?
A: GI50 (OVCAR-8): 8.32 µM; CC50 (OVCAR-8; [6]): > 100 µM; TGI (OVCAR-8; read-out: pTGI (converted)): 64.6 µM; GI50 (CCRF-CEM): 4.07 µM; CC50 (CCRF-CEM): > 100 µM; TGI (CCRF-CEM): 45.7 µM; GI50 (PC-3): 5.5 µM; CC50 (PC-3): > 100 µM; TGI (PC-3): 77.6 µM; GI50 (SF-268): 6.03 µM; LC50 (SF-268): 87.1 µM; TGI (SF-268): 25.7 µM; GI50 (NCI/ADR-RES): 17.4 µM; CC50 (NCI/ADR-RES): > 100 µM; TGI (NCI/ADR-RES): 61.7 µM; GI50 (MDA-MB-435): 6.31 µM; LC50 (MDA-MB-435): > 100 µM; TGI (MDA-MB-435): 32.4 µM; GI50 [1]: 4.9 µM; GI50 (OVCAR-5): 20.9 µM; LC50 (lethal concentration, 50% cell kill) (OVCAR-5): > 100 µM; TGI (OVCAR-5): 66.1 µM; GI50 (MDA-MB-231): 8.13 µM; LC50 (MDA-MB-231): > 100 µM; TGI (MDA-MB-231): 38 µM; EC50 (SF-295): > 10 µM; GI50 (MDA-MB-468): 5.89 µM; LC50 (MDA-MB-468): > 100 µM; TGI (MDA-MB-468): 50.1 µM; GI50 [2]: 1.45 µM; LC50 [2]: > 100 µM; TGI ([2]; read-out: pTGI (converted)): 7.24 µM; EC50 (A549 [3]): > 10 µM; GI50 (SNB-75): 1.7 µM; LC50 (SNB-75): > 100 µM; TGI (SNB-75): 10.7 µM; GI50 (LOX IMVI): 4.47 µM; LC50 (LOX IMVI): 46.8 µM; TGI (LOX IMVI): 16.6 µM; GI50 (EKVX): 5.75 µM; LC50 (EKVX): > 100 µM; TGI (EKVX): 33.1 µM; GI50 (HOP-92): 7.41 µM; LC50 (HOP-92): > 100 µM; TGI (HOP-92): 47.9 µM

Q: Which GI50 (SW-620) does the source give for `COc1cc(/C=C/c2cc(O)c(CCC(C)C)c(O)c2)cc2c1O[C@]1(C)CC[C@@H](O)C(C)(C)[C@H]1C2` here?
A: 0.214 µM

Q: What about the CC50 (SW-620; [6]) of the same molecule?
A: 14.8 µM

Q: What about the TGI (SW-620; read-out: pTGI (converted)) of the same molecule?
A: 2.34 µM

Q: And the “Ratio EC50” value (A549 [4])?
A: 10

Q: And the GI50 (CCRF-CEM)?
A: 0.148 µM

Q: What about the CC50 (CCRF-CEM) of the same molecule?
A: > 100 µM

Q: And the TGI (CCRF-CEM)?
A: 18.6 µM

Q: And the GI50 (SK-MEL-28)?
A: 0.123 µM

Q: What about the CC50 (SK-MEL-28; [6]) of the same molecule?
A: 37.2 µM

Q: What about the TGI (SK-MEL-28; read-out: pTGI (converted)) of the same molecule?
A: 11.2 µM

Q: What about the GI50 (PC-3) of the same molecule?
A: 0.178 µM

Q: And the CC50 (PC-3)?
A: > 100 µM

Q: And the TGI (PC-3)?
A: 32.4 µM

Q: And the GI50 (SF-268)?
A: 0.214 µM

Q: What about the LC50 (SF-268) of the same molecule?
A: 39.8 µM

Q: And the TGI (SF-268)?
A: 11.5 µM

Q: What about the GI50 (NCI/ADR-RES) of the same molecule?
A: 2.34 µM

Q: And the CC50 (NCI/ADR-RES)?
A: > 100 µM

Q: What about the TGI (NCI/ADR-RES) of the same molecule?
A: 47.9 µM

Q: And the GI50 (MDA-MB-435)?
A: 0.501 µM

Q: What about the LC50 (MDA-MB-435) of the same molecule?
A: > 100 µM

Q: What about the TGI (MDA-MB-435) of the same molecule?
A: 24 µM

Q: What about the GI50 [1] of the same molecule?
A: 0.29 µM

Q: What about the GI50 (OVCAR-5) of the same molecule?
A: 10.7 µM

Q: And the LC50 (lethal concentration, 50% cell kill) (OVCAR-5)?
A: 69.2 µM

Q: What about the TGI (OVCAR-5) of the same molecule?
A: 26.9 µM

Q: And the GI50 (MDA-MB-231)?
A: 1.74 µM

Q: What about the LC50 (MDA-MB-231) of the same molecule?
A: 39.8 µM

Q: And the TGI (MDA-MB-231)?
A: 11 µM

Q: What about the EC50 (SF-295) of the same molecule?
A: 0.4 µM

Q: And the GI50 (MDA-MB-468)?
A: 0.851 µM

Q: What about the LC50 (MDA-MB-468) of the same molecule?
A: 57.5 µM

Q: And the TGI (MDA-MB-468)?
A: 4.37 µM

Q: What about the GI50 [2] of the same molecule?
A: 0.0174 µM

Q: What about the LC50 [2] of the same molecule?
A: > 100 µM

Q: And the EC50 (A549 [3])?
A: 4.2 µM

Q: And the GI50 (SNB-75)?
A: 0.0603 µM

Q: What about the LC50 (SNB-75) of the same molecule?
A: 39.8 µM

Q: And the TGI (SNB-75)?
A: 11.2 µM

Q: And the GI50 [5]?
A: 0.0309 µM

Q: And the CC50 [5, 6]?
A: > 100 µM

Q: And the TGI ([5]; read-out: pTGI (converted))?
A: 0.166 µM

Q: And the GI50 (LOX IMVI)?
A: 0.0708 µM

Q: What about the LC50 (LOX IMVI) of the same molecule?
A: 5.89 µM

Q: What about the TGI (LOX IMVI) of the same molecule?
A: 1.78 µM

Q: And the GI50 (EKVX)?
A: 0.447 µM

Q: What about the LC50 (EKVX) of the same molecule?
A: > 100 µM

Q: And the TGI (EKVX)?
A: 17.4 µM

Q: What about the GI50 (HOP-92) of the same molecule?
A: 1.51 µM

Q: What about the LC50 (HOP-92) of the same molecule?
A: > 100 µM

Q: What about the TGI (HOP-92) of the same molecule?
A: 24 µM

From ChEMBL document CHEMBL1156920, “Structural analogues of schweinfurthin F: probing the steric, electronic, and hydrophobic properties of the D-ring substructure” (Bioorg Med Chem, 2010)
